The nature of series [1]: Restoration of e-cadherin expression in human SW620 cells by in-cell-western assay. It is filed as functional, cell-based. Conditions: SW-620.
A short description of series [2]: Restoration of e-cadherin expression in human SW620 cells at 10 uM by in-cell-western assay relative to control. It is filed as functional, cell-based. Conditions: SW-620. Put shortly:
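In-Cell-Western immunofluorescence read-out of e-cadherin in SW620 colon carcinoma cells after treatment at 10 μM; value is average fold change from two assessments.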

A further series has as its target Cytochrome P450 2C9 (Homo sapiens, UniProt P11712). The experiment in a line: Inhibition of CYP2C9 (unknown origin). The format is ADME.
The nature of series [3]: Intrinsic clearance in mouse microsomes. It is filed as ADME, Microsome.
The target in a further series is Cytochrome P450 3A4 (Homo sapiens, UniProt P08684). Kind of series: Inhibition of CYP3A4 (unknown origin). The format is ADME.
Series [4] is described as follows: Fraction unbound in mouse. The format is ADME, organism-based. Conditions: in vivo.
A further series deals with Rattus norvegicus. Kind of series: Clearance in Sprague-Dawley rat at 1 mg/kg, iv. Conditions: in vivo. The format is ADME, organism-based. Put shortly: (§1)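 Single 1 mg/kg intravenous dose in male Sprague-Dawley rats; clearance and half-life from plasma pharmacokinetics.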
Series [5] in a line: Fraction unbound in human. The format is ADME, organism-based. Conditions: in vivo.
The nature of series [6]: Intrinsic clearance in human microsomes. The format is ADME, Microsome.
A further series has as its target Cytochrome P450 2D6 (Homo sapiens, UniProt P10635). The experiment in a line: Inhibition of CYP2D6 (unknown origin). It is filed as ADME.
A short description of series [7]: Fraction unbound in rat. The format is ADME, organism-based. Conditions: in vivo.
Series [8] in a line: Half life in Sprague-Dawley rat at 1 mg/kg, iv. The format is ADME, organism-based. Conditions: in vivo. In short, it runs like this: as §1
A short description of series [9]: Intrinsic clearance in rat microsomes. The format is ADME, Microsome.
Another series concerns the target T1, Cytochrome P450 1A2 (Homo sapiens, UniProt P05177).
T1 sequence (P05177 whole entry): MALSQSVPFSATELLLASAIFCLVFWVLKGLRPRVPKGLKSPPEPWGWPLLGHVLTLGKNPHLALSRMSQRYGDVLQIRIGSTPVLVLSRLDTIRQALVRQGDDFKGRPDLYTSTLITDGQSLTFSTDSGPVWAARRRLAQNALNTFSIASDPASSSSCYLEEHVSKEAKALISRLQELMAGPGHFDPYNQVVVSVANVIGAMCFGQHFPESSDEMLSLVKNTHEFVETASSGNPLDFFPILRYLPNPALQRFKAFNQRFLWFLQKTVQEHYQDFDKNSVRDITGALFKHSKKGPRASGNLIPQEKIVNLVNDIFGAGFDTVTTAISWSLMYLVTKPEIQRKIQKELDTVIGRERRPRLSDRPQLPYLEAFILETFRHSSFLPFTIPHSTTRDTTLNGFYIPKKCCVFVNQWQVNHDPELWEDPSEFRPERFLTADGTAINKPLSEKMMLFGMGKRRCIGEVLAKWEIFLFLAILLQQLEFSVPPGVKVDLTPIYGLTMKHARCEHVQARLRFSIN
Kind of series: Inhibition of CYP1A2 (unknown origin). It is filed as ADME. Put shortly:
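CYP1A2 was assessed in a P450 isozyme panel with 3A4, 2C9 and 2D6. The compound was tested at 30 μM, and the value is reported as a threshold relative to that concentration.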

Data on 39 compounds can be found in ChEMBL document CHEMBL3616409, “Optimization of a small molecule probe that restores e-cadherin expression” (Bioorg Med Chem Lett, 2015).

Sequence of Cytochrome P450 2D6 (P10635 whole entry): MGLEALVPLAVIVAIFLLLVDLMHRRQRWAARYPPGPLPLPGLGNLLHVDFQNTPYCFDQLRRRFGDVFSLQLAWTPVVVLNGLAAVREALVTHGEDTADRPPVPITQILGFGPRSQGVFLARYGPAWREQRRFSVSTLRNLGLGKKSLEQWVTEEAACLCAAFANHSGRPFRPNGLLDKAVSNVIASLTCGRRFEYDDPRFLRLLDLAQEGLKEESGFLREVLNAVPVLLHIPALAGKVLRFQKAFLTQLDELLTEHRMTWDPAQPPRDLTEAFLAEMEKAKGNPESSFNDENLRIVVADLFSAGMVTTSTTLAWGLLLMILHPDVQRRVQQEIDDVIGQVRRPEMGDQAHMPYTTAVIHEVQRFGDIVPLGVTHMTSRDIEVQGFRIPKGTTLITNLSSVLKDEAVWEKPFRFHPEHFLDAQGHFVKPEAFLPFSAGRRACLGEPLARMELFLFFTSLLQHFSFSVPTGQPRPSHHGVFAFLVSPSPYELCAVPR
Sequence of Cytochrome P450 3A4 (P08684 whole entry): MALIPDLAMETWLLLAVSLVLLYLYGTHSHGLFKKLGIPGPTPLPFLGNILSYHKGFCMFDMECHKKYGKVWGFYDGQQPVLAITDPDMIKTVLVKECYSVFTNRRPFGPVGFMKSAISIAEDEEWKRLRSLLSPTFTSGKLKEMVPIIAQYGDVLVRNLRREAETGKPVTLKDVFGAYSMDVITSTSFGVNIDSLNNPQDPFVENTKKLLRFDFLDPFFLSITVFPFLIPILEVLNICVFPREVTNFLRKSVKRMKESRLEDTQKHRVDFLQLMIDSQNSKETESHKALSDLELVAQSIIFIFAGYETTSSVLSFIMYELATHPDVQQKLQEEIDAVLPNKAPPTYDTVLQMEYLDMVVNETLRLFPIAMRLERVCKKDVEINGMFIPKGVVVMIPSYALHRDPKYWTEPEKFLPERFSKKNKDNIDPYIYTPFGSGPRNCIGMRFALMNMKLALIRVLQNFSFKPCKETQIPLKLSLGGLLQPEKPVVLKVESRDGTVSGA
Sequence of Cytochrome P450 2C9 (P11712 whole entry): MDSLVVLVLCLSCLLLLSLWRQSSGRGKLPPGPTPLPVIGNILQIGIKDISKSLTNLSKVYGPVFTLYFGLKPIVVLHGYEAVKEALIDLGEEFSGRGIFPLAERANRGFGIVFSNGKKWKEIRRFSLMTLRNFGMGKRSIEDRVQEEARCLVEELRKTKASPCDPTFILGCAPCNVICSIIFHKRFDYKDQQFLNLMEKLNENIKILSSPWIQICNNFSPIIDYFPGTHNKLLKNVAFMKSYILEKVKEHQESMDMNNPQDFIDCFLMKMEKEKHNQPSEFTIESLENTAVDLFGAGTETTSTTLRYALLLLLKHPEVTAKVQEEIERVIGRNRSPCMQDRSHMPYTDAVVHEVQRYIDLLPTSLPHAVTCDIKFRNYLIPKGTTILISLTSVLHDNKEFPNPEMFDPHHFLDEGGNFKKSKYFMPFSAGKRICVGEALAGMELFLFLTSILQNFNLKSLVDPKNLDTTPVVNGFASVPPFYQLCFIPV

In the case of `O=C(Cc1c[nH]c2ccccc12)NCCCCNC(=O)c1cc(-c2ccccc2)on1`, in series [1], the EC50 (as a rule, the concentration needed to bring the measured effect to its halfway point) stood at 12.6 µM.

On to `Cc1cc(CNCCCNC(=O)c2cc(-c3ccccc3)on2)on1`, for which, in series [2], the fold change (FC) stood at 3.4.

In the case of `Cc1c(C(=O)NCCCCc2ccncc2)nn(C)c1-c1ccccc1`, in series [2], the fold change (FC) stood at 0.75.

Turning to `O=C(NCCCNCc1c[nH]c2ccccc12)c1cc(-c2ccccc2)on1`, the fold change (FC) in series [2] worked out at 1.44.

Turning to `O=C(NCCCNC(=O)c1cc(-c2ccccc2)on1)c1cccnc1`, the fold change (FC) in series [2] worked out at 3.05.

For the compound `O=C(NCCCNCc1ccccc1O)c1cc(-c2ccccc2)on1`, the fold change (FC) in series [2] was determined as 3.59.

For the compound `O=C(NCCCNC(=O)c1cc(-c2ccccc2)on1)c1ccncc1`, the EC50 in series [1] amounted to 8.8 µM.

Consider `O=C(NCCCCNC(=O)c1cccs1)c1cc(-c2cccs2)on1`, for which, in [2], the fold change (FC) worked out at 3.04.

`O=C(NCCCCNC(=O)c1cc(-c2ccccc2)on1)c1cocn1`: the fold change (FC) in series [2] worked out at 3.35.

On to `O=C(Cc1ccccc1O)NCCCNC(=O)c1cc(-c2ccccc2)on1`, for which the EC50 in series [1] was 3.7 µM.

In turn, `Nc1cncc(C(=O)NCCCCNC(=O)c2cc(-c3cccs3)on2)n1` registered an EC50 in [1] of 5.6 µM. Compared with the last compound, the EC50 is about 1.5-fold higher.

Consider `O=C(NCCCNCc1ccc(O)cc1O)c1cc(-c2ccccc2)on1`, for which, in series [2], the fold change (FC) was 2.33.

On to `Cc1ncc(CNCCCNC(=O)c2cc(-c3ccccc3)on2)o1`, for which the fold change (FC) in series [2] amounted to 1.5.

Take `O=C(NCCCNC(=O)c1cc(Br)ccc1O)c1cc(-c2ccccc2)on1`: the fold change (FC) in [2] turned out to be 2.43.

On to `CC(CNC(=O)c1cc(-c2cccs2)on1)c1ccncc1` (stereo unspecified), for which the fold change (FC) in series [2] was found to be 0.32.

On to `O=C(NCCCCNC(=O)c1cc(-c2cccs2)on1)c1cccnc1`, for which a half-maximal response in [1] (EC50) required 5 µM.

Regarding `O=C(NCCCCNC(=O)c1cc(-c2ccccc2)on1)c1cccnc1`, the EC50 in [1] amounted to 7.1 µM.

Turning to `O=C(NCCCNCc1ccccn1)c1cc(-c2ccccc2)on1`, the fold change (FC) in series [2] stood at 2.52.

Take `O=C(NCCCCNC(=O)c1cc(-c2ccccc2)on1)c1ccc(O)c(O)c1`: in [2], the fold change (FC) stood at 2.69.

In [1], `[N-]=[N+]=Nc1ccnc(NCCCNC(=O)c2cc(-c3ccccc3)on2)n1` showed an EC50 of 5.3 µM.

For `O=C(NCCCNCc1c[nH]c2ncccc12)c1cc(-c2ccccc2)on1`, in [2], the fold change (FC) amounted to 1.67.

Regarding `O=C(NCCCNC(=O)c1n[nH]c2ccccc12)c1cc(-c2ccccc2)on1`, the fold change (FC) in series [2] turned out to be 1.62.

In the case of `O=C(NCCCCNC(=O)c1cc(-c2ccccc2)on1)c1cscn1`, the fold change (FC) in series [2] worked out at 3.7.

On to `O=C(NCCCCNC(=O)c1cccnc1O)c1cc(-c2ccccc2)on1`, for which the IC50 on Cytochrome P450 2C9, against Cytochrome P450 3A4, on Cytochrome P450 2D6 and at Cytochrome P450 1A2 was above 30 µM throughout. Also, the clearance in [3] came to 180 mL/min/kg; with Rattus norvegicus, 18 mL/min/kg; in [6] it was 0 mL/min/kg; in series [9], 33 mL/min/kg. In addition, the results for the Fu in series [4], in series [5] and in [7] were 0.19, 0.01 and 0.11, respectively. Moreover, the half-life – broadly, how long it takes for the measured level to halve – in series [8] was 7.6 h. Moreover, the fold change (FC) in series [2] came out at 5.23.

As to `O=C(NCCCNC(=O)c1nccs1)c1cc(-c2ccccc2)on1`, the EC50 in series [1] was 4.8 µM.

`Cc1ccc(C(=O)NCCCCNC(=O)c2cc(-c3ccccc3)on2)c(O)n1` came in with an EC50 in series [1] of 5.6 µM.

Consider `O=C(NCCCNCc1cccnc1)c1cc(-c2ccccc2)on1`, for which the fold change (FC) in series [2] was found to be 3.06.

With `Cn1nc(C(=O)NCCCCc2ccncc2)cc1-c1ccccc1`, the fold change (FC) in series [2] was determined as 1.38.

Regarding `O=C(NCCCN1CCOCC1)c1n[nH]c2ccccc12`, in series [2], the fold change (FC) is 0.63.

With `O=C(NCCCNC(=O)c1cc(-c2ccccc2)[nH]n1)c1ccncc1`, the fold change (FC) in [2] is 1.29.

In series [1], `N#Cc1ccnc(NCCCNC(=O)c2cc(-c3ccccc3)on2)c1` displayed an EC50 of 12 µM. In other words, the double-digit micromolar range.

In turn, `O=C(NCCCCNC(=O)c1ccc(Cl)o1)c1cc(-c2ccccc2)on1` registered an EC50 in series [1] of 4.6 µM.

As to `COc1cncc(CNCCCNC(=O)c2cc(-c3ccccc3)on2)c1`, in [2], the fold change (FC) was found to be 3.58.

As to `O=C(NCCCCNC(=O)c1cc(I)ccc1O)c1cc(-c2ccccc2)on1`, the fold change (FC) in series [2] was 2.43.

`CC(=O)n1cc(CNCCCNC(=O)c2cc(-c3ccccc3)on2)c2ccccc21` returned an EC50 in series [1] of 15 µM.

`O=C(NCCCCc1ccncc1)c1cc(-c2ccco2)on1` had an EC50 in series [1] of 4.7 µM.

As for `O=C(NCCCNCc1ccc(O)c(O)c1)c1cc(-c2ccccc2)on1`, the fold change (FC) in series [2] amounted to 1.54.

`O=C(NCCCCNC(=O)c1c[nH]c2ccccc12)c1cc(-c2ccccc2)on1`: the fold change (FC) in [2] is 2.39.

`O=C(NCCCn1ccnc1)c1noc2ccccc12`: the fold change (FC) in [2] is 1.21.
